Data from ChEMBL document CHEMBL1156310, “Stepwise synthesis of oligonucleotide-peptide conjugates containing guanidinium and lipophilic groups in their 3'-termini” (Bioorg Med Chem Lett, 2010).

Columns and labels:
SH-SY5Y [1] = assay: Antisense activity in human SH-SY5Y cells assessed as inhibition of luciferase gene expression at 60 nM after 22 hrs by luminometry in the presence of lipofectamine 2000; format: functional
How it was run: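 SH-SY5Y cells cotransfected via Lipofectamine 2000 with Renilla (target) and firefly (internal control) luciferase plasmids plus phosphorothioate ASO derivatives at 60 nM, targeting Renilla mRNA site 21-38; scrambled sequences as controls. Read-out: Renilla luciferase inhibition normalized to firefly.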

SH-SY5Y [2] = assay: Cellular uptake in human SH-SY5Y cells at 300 nM after 22 hrs by dual leucifearse reporter assay; format: ADME, cell-based; settings: 0.3 µM
How it was run: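 Dual-luciferase plasmids (Renilla target, firefly internal control) transfected into SH-SY5Y; after 3 h, medium replaced with fresh medium containing ASO-peptide conjugates (150, 200, 300 nM) without Lipofectamine 2000. Luciferase activities measured 22 h after transfection; knockdown expressed as inhibition of Renilla expression. Phosphorothioate ASO targets Renilla mRNA 21-38 site.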

Structure (SMILES) | inhibition at 0.06 µM (SH-SY5Y [1]) | Drug uptake (SH-SY5Y [2])
CCCCCCCCNC(=O)NCCCC[C@@H](NC(=O)CCCOP(O)(=S)OC[C@H]1O[C@@H](n2cnc3c(N)ncnc32)[C@H](O)[C@@H]1OP(O)(=S)OC[C@H]1O[C@@H](n2cnc3c(=O)[nH]c(N)nc32)[C@H](O)[C@@H]1OP(O)(=S)OC[C@H]1O[C@@H](n2cnc3c(=O)[nH]c(N)nc32)[C@H](O)[C@@H]1OP(O)(=S)OC[C@H]1O[C@@H](n2cc(C)c(=O)[nH]c2=O)C[C@@H]1OP(O)(=S)OC[C@H]1O[C@@H](n2ccc(N)nc2=O)[C@H](O)[C@@H]1OP(O)(=S)OC[C@H]1O[C@@H](n2cc(C)c(=O)[nH]c2=O)C[C@@H]1OP(O)(=S)OC[C@H]1O[C@@H](n2cc(C)c(=O)[nH]c2=O)C[C@@H]1OP(O)(=S)OC[C@H]1O[C@@H](n2cnc3c(=O)[nH]c(N)nc32)[C@H](O)[C@@H]1OP(O)(=S)OC[C@H]1O[C@@H](n2cc(C)c(=O)[nH]c2=O)C[C@@H]1OP(O)(=S)OC[C@H]1O[C@@H](n2cc(C)c(=O)[nH]c2=O)C[C@@H]1OP(O)(=S)OC[C@H]1O[C@@H](n2cc(C)c(=O)[nH]c2=O)C[C@@H]1OP(O)(=S)OC[C@H]1O[C@@H](n2ccc(N)nc2=O)[C@H](O)[C@@H]1OP(O)(=S)OC[C@H]1O[C@@H](n2ccc(N)nc2=O)[C@H](O)[C@@H]1OP(O)(=S)OC[C@H]1O[C@@H](n2cc(C)c(=O)[nH]c2=O)C[C@@H]1OP(O)(=S)OC[C@H]1O[C@@H](n2cc(C)c(=O)[nH]c2=O)C[C@@H]1OP(O)(=S)OC[C@H]1O[C@@H](n2cc(C)c(=O)[nH]c2=O)C[C@@H]1OP(O)(=S)OC[C@H]1O[C@@H](n2cnc3c(=O)[nH]c(N)nc32)[C@H](O)[C@@H]1OP(O)(=S)OC[C@H]1O[C@@H](n2ccc(N)nc2=O)[C@H](O)[C@@H]1O)C(=O)NCCCCCCO (some centres not stated) | 55% | –
Cc1cn([C@H]2C[C@H](OP(O)(=S)OC[C@H]3O[C@@H](n4cc(C)c(=O)[nH]c4=O)C[C@@H]3OP(O)(=S)OC[C@H]3O[C@@H](n4cnc5c(=O)[nH]c(N)nc54)[C@H](O)[C@@H]3OP(O)(=S)OC[C@H]3O[C@@H](n4cc(C)c(=O)[nH]c4=O)C[C@@H]3OP(O)(=S)OC[C@H]3O[C@@H](n4cc(C)c(=O)[nH]c4=O)C[C@@H]3OP(O)(=S)OC[C@H]3O[C@@H](n4cc(C)c(=O)[nH]c4=O)C[C@@H]3OP(O)(=S)OC[C@H]3O[C@@H](n4ccc(N)nc4=O)[C@H](O)[C@@H]3OP(O)(=S)OC[C@H]3O[C@@H](n4ccc(N)nc4=O)[C@H](O)[C@@H]3OP(O)(=S)OC[C@H]3O[C@@H](n4cc(C)c(=O)[nH]c4=O)C[C@@H]3OP(O)(=S)OC[C@H]3O[C@@H](n4cc(C)c(=O)[nH]c4=O)C[C@@H]3OP(O)(=S)OC[C@H]3O[C@@H](n4cc(C)c(=O)[nH]c4=O)C[C@@H]3OP(O)(=S)OC[C@H]3O[C@@H](n4cnc5c(=O)[nH]c(N)nc54)[C@H](O)[C@@H]3OP(O)(=S)OC[C@H]3O[C@@H](n4ccc(N)nc4=O)[C@H](O)[C@@H]3O)[C@@H](COP(O)(=S)O[C@H]3[C@@H](O)[C@H](n4ccc(N)nc4=O)O[C@@H]3COP(O)(=S)O[C@H]3C[C@H](n4cc(C)c(=O)[nH]c4=O)O[C@@H]3COP(O)(=S)O[C@H]3[C@@H](O)[C@H](n4cnc5c(=O)[nH]c(N)nc54)O[C@@H]3COP(O)(=S)O[C@H]3[C@@H](O)[C@H](n4cnc5c(=O)[nH]c(N)nc54)O[C@@H]3COP(O)(=S)O[C@H]3[C@@H](O)[C@H](n4cnc5c(N)ncnc54)O[C@@H]3COP(O)(=S)OCCCC(=O)N[C@H](CCCCNC(=N)N)C(=O)N[C@@H](CCCCNC(=N)N)C(=O)NCCCCCCO)O2)c(=O)[nH]c1=O (some centres not stated) | 64% | 18%
Cc1cn([C@H]2C[C@H](OP(O)(=S)OC[C@H]3O[C@@H](n4cc(C)c(=O)[nH]c4=O)C[C@@H]3OP(O)(=S)OC[C@H]3O[C@@H](n4cnc5c(=O)[nH]c(N)nc54)[C@H](O)[C@@H]3OP(O)(=S)OC[C@H]3O[C@@H](n4cc(C)c(=O)[nH]c4=O)C[C@@H]3OP(O)(=S)OC[C@H]3O[C@@H](n4cc(C)c(=O)[nH]c4=O)C[C@@H]3OP(O)(=S)OC[C@H]3O[C@@H](n4cc(C)c(=O)[nH]c4=O)C[C@@H]3OP(O)(=S)OC[C@H]3O[C@@H](n4ccc(N)nc4=O)[C@H](O)[C@@H]3OP(O)(=S)OC[C@H]3O[C@@H](n4ccc(N)nc4=O)[C@H](O)[C@@H]3OP(O)(=S)OC[C@H]3O[C@@H](n4cc(C)c(=O)[nH]c4=O)C[C@@H]3OP(O)(=S)OC[C@H]3O[C@@H](n4cc(C)c(=O)[nH]c4=O)C[C@@H]3OP(O)(=S)OC[C@H]3O[C@@H](n4cc(C)c(=O)[nH]c4=O)C[C@@H]3OP(O)(=S)OC[C@H]3O[C@@H](n4cnc5c(=O)[nH]c(N)nc54)[C@H](O)[C@@H]3OP(O)(=S)OC[C@H]3O[C@@H](n4ccc(N)nc4=O)[C@H](O)[C@@H]3O)[C@@H](COP(O)(=S)O[C@H]3[C@@H](O)[C@H](n4ccc(N)nc4=O)O[C@@H]3COP(O)(=S)O[C@H]3C[C@H](n4cc(C)c(=O)[nH]c4=O)O[C@@H]3COP(O)(=S)O[C@H]3[C@@H](O)[C@H](n4cnc5c(=O)[nH]c(N)nc54)O[C@@H]3COP(O)(=S)O[C@H]3[C@@H](O)[C@H](n4cnc5c(=O)[nH]c(N)nc54)O[C@@H]3COP(O)(=S)O[C@H]3[C@@H](O)[C@H](n4cnc5c(N)ncnc54)O[C@@H]3COP(O)(=S)OCCCC(=O)N[C@H](CCCCN)C(=O)N[C@@H](CCCCN)C(=O)NCCCCCCO)O2)c(=O)[nH]c1=O (some centres not stated) | 61% | 11%
CCCCCCCCc1ccc(NC(=O)NCCCC[C@@H](NC(=O)CCCOP(O)(=S)OC[C@H]2O[C@@H](n3cnc4c(N)ncnc43)[C@H](O)[C@@H]2OP(O)(=S)OC[C@H]2O[C@@H](n3cnc4c(=O)[nH]c(N)nc43)[C@H](O)[C@@H]2OP(O)(=S)OC[C@H]2O[C@@H](n3cnc4c(=O)[nH]c(N)nc43)[C@H](O)[C@@H]2OP(O)(=S)OC[C@H]2O[C@@H](n3cc(C)c(=O)[nH]c3=O)C[C@@H]2OP(O)(=S)OC[C@H]2O[C@@H](n3ccc(N)nc3=O)[C@H](O)[C@@H]2OP(O)(=S)OC[C@H]2O[C@@H](n3cc(C)c(=O)[nH]c3=O)C[C@@H]2OP(O)(=S)OC[C@H]2O[C@@H](n3cc(C)c(=O)[nH]c3=O)C[C@@H]2OP(O)(=S)OC[C@H]2O[C@@H](n3cnc4c(=O)[nH]c(N)nc43)[C@H](O)[C@@H]2OP(O)(=S)OC[C@H]2O[C@@H](n3cc(C)c(=O)[nH]c3=O)C[C@@H]2OP(O)(=S)OC[C@H]2O[C@@H](n3cc(C)c(=O)[nH]c3=O)C[C@@H]2OP(O)(=S)OC[C@H]2O[C@@H](n3cc(C)c(=O)[nH]c3=O)C[C@@H]2OP(O)(=S)OC[C@H]2O[C@@H](n3ccc(N)nc3=O)[C@H](O)[C@@H]2OP(O)(=S)OC[C@H]2O[C@@H](n3ccc(N)nc3=O)[C@H](O)[C@@H]2OP(O)(=S)OC[C@H]2O[C@@H](n3cc(C)c(=O)[nH]c3=O)C[C@@H]2OP(O)(=S)OC[C@H]2O[C@@H](n3cc(C)c(=O)[nH]c3=O)C[C@@H]2OP(O)(=S)OC[C@H]2O[C@@H](n3cc(C)c(=O)[nH]c3=O)C[C@@H]2OP(O)(=S)OC[C@H]2O[C@@H](n3cnc4c(=O)[nH]c(N)nc43)[C@H](O)[C@@H]2OP(O)(=S)OC[C@H]2O[C@@H](n3ccc(N)nc3=O)[C@H](O)[C@@H]2O)C(=O)NCCCCCCO)cc1 (some centres not stated) | 8% | –
Cc1cn([C@H]2C[C@H](OP(O)(=S)OC[C@H]3O[C@@H](n4cc(C)c(=O)[nH]c4=O)C[C@@H]3OP(O)(=S)OC[C@H]3O[C@@H](n4cnc5c(=O)[nH]c(N)nc54)[C@H](O)[C@@H]3OP(O)(=S)OC[C@H]3O[C@@H](n4cc(C)c(=O)[nH]c4=O)C[C@@H]3OP(O)(=S)OC[C@H]3O[C@@H](n4cc(C)c(=O)[nH]c4=O)C[C@@H]3OP(O)(=S)OC[C@H]3O[C@@H](n4cc(C)c(=O)[nH]c4=O)C[C@@H]3OP(O)(=S)OC[C@H]3O[C@@H](n4ccc(N)nc4=O)[C@H](O)[C@@H]3OP(O)(=S)OC[C@H]3O[C@@H](n4ccc(N)nc4=O)[C@H](O)[C@@H]3OP(O)(=S)OC[C@H]3O[C@@H](n4cc(C)c(=O)[nH]c4=O)C[C@@H]3OP(O)(=S)OC[C@H]3O[C@@H](n4cc(C)c(=O)[nH]c4=O)C[C@@H]3OP(O)(=S)OC[C@H]3O[C@@H](n4cc(C)c(=O)[nH]c4=O)C[C@@H]3OP(O)(=S)OC[C@H]3O[C@@H](n4cnc5c(=O)[nH]c(N)nc54)[C@H](O)[C@@H]3OP(O)(=S)OC[C@H]3O[C@@H](n4ccc(N)nc4=O)[C@H](O)[C@@H]3O)[C@@H](COP(O)(=S)O[C@H]3[C@@H](O)[C@H](n4ccc(N)nc4=O)O[C@@H]3COP(O)(=S)O[C@H]3C[C@H](n4cc(C)c(=O)[nH]c4=O)O[C@@H]3COP(O)(=S)O[C@H]3[C@@H](O)[C@H](n4cnc5c(=O)[nH]c(N)nc54)O[C@@H]3COP(O)(=S)O[C@H]3[C@@H](O)[C@H](n4cnc5c(=O)[nH]c(N)nc54)O[C@@H]3COP(O)(=S)O[C@H]3[C@@H](O)[C@H](n4cnc5c(N)ncnc54)O[C@@H]3COP(O)(=S)OCCCC(=O)NCCCCCCO)O2)c(=O)[nH]c1=O (some centres not stated) | 69% | –
